From ChEMBL document CHEMBL5058577, “EUbOPEN Chemogenomics Library 2 (Multiplex)” (2022)

System: HEK-293T
Assay: Multiplex assay against HEK293T
Assay type: toxicity, cell-based
Conditions: human
How it was run: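 Cells stained live at seeding with Hoechst33342, BioTracker Green Microtubule Cytoskeleton Dye, MitoTracker Red and Annexin V Alexa Fluor 680 were imaged on a CQ1 microscope at 37°C and 5% CO2 after compound addition. Their classification by CellPathfinder machine-learning gating ran from Hoechst high-intensity objects versus normal cells, to healthy, pyknosed or fragmented nuclei among normal cells, to mitotic or apoptotic among pyknosed cells. Tubulin, mitochondrial-mass and membrane-permeability phenotypes are per cents of healthy-nucleus cells.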

[1] = 12 h, 1 µM, compound concentration 1 uM, replicate 1
[2] = 12 h, 1 µM, compound concentration 1 uM, replicate 2
[3] = 12 h, 10 µM, compound concentration 10 uM, replicate 1
[4] = 12 h, 10 µM, compound concentration 10 uM, replicate 2
[5] = 24 h, 1 µM, compound concentration 1 uM, replicate 1
[6] = 24 h, 1 µM, compound concentration 1 uM, replicate 2
[7] = 24 h, 10 µM, compound concentration 10 uM, replicate 1
[8] = 24 h, 10 µM, compound concentration 10 uM, replicate 2
[9] = 48 h, 1 µM, compound concentration 1 uM, replicate 1
[10] = 48 h, 1 µM, compound concentration 1 uM, replicate 2
[11] = 48 h, 10 µM, compound concentration 10 uM, replicate 1
[12] = 48 h, 10 µM, compound concentration 10 uM, replicate 2

CC[C@H]1OC(=O)[C@H](C)[C@@H](O[C@H]2C[C@@](C)(OC)[C@@H](O)[C@H](C)O2)[C@H](C)[C@@H](O[C@@H]2O[C@H](C)C[C@H](N(C)C)[C@H]2O)[C@@]2(C)CC(C)=C(O2)[C@H](C)[C@@H](O)[C@]1(C)O
Population Apoptotic (%) [1]: 35% | Population Fragmented Nuclei (%) [1]: 8% | Population Healthy Nuclei (%) [1]: 74% | Population Hoechst High Intensity Objects (%) [1]: 6% | Population Membrane Permeable-Phenotype (%) [1]: 0% | Population Mitochondria Different-Phenotype (%) [1]: 56% | Population Mitotic Cells (%) [1]: 64% | Population Normal (%) [1]: 93% | Population Pyknosed Nuclei (%) [1]: 17% | Population Tubulin-Different-Phenotype (%) [1]: 41% | Total Cell Count [1]: 367 | Population Apoptotic (%) [2]: 45% | Population Fragmented Nuclei (%) [2]: 3% | Population Healthy Nuclei (%) [2]: 84% | Population Hoechst High Intensity Objects (%) [2]: 7% | Population Mitochondria Different-Phenotype (%) [2]: 72% | Population Mitotic Cells (%) [2]: 54% | Population Normal (%) [2]: 92% | Population Pyknosed Nuclei (%) [2]: 11% | Population Tubulin-Different-Phenotype (%) [2]: 27% | Total Cell Count [2]: 300 | Population Apoptotic (%) [3]: 55% | Population Fragmented Nuclei (%) [3]: 8% | Population Healthy Nuclei (%) [3]: 71% | Population Hoechst High Intensity Objects (%) [3]: 13% | Population Membrane Permeable-Phenotype (%) [3]: 0% | Population Mitochondria Different-Phenotype (%) [3]: 87% | Population Mitotic Cells (%) [3]: 44% | Population Normal (%) [3]: 86% | Population Pyknosed Nuclei (%) [3]: 19% | Population Tubulin-Different-Phenotype (%) [3]: 76% | Total Cell Count [3]: 383 | Population Apoptotic (%) [4]: 56% | Population Fragmented Nuclei (%) [4]: 11% | Population Healthy Nuclei (%) [4]: 72% | Population Hoechst High Intensity Objects (%) [4]: 10% | Population Mitochondria Different-Phenotype (%) [4]: 91% | Population Mitotic Cells (%) [4]: 43% | Population Normal (%) [4]: 89% | Population Pyknosed Nuclei (%) [4]: 16% | Population Tubulin-Different-Phenotype (%) [4]: 77% | Total Cell Count [4]: 217 | Population Apoptotic (%) [5]: 20% | Population Fragmented Nuclei (%) [5]: 8% | Population Healthy Nuclei (%) [5]: 78% | Population Hoechst High Intensity Objects (%) [5]: 3% | Population Membrane Permeable-Phenotype (%) [5]: 0% | Population Mitochondria Different-Phenotype (%) [5]: 35% | Population Mitotic Cells (%) [5]: 79% | Population Normal (%) [5]: 96% | Population Pyknosed Nuclei (%) [5]: 13% | Population Tubulin-Different-Phenotype (%) [5]: 24% | Total Cell Count [5]: 493 | Population Apoptotic (%) [6]: 35% | Population Hoechst High Intensity Objects (%) [6]: 6% | Population Mitochondria Different-Phenotype (%) [6]: 49% | Population Mitotic Cells (%) [6]: 64% | Population Normal (%) [6]: 93% | Population Pyknosed Nuclei (%) [6]: 12% | Population Tubulin-Different-Phenotype (%) [6]: 22% | Total Cell Count [6]: 371 | Population Apoptotic (%) [7]: 42% | Population Fragmented Nuclei (%) [7]: 9% | Population Healthy Nuclei (%) [7]: 75% | Population Hoechst High Intensity Objects (%) [7]: 11% | Population Membrane Permeable-Phenotype (%) [7]: 0% | Population Mitochondria Different-Phenotype (%) [7]: 74% | Population Mitotic Cells (%) [7]: 57% | Population Normal (%) [7]: 88% | Population Pyknosed Nuclei (%) [7]: 15% | Population Tubulin-Different-Phenotype (%) [7]: 75% | Total Cell Count [7]: 499 | Population Apoptotic (%) [8]: 70% | Population Fragmented Nuclei (%) [8]: 10% | Population Healthy Nuclei (%) [8]: 71% | Population Hoechst High Intensity Objects (%) [8]: 10% | Population Mitochondria Different-Phenotype (%) [8]: 87% | Population Mitotic Cells (%) [8]: 29% | Population Normal (%) [8]: 89% | Population Pyknosed Nuclei (%) [8]: 18% | Population Tubulin-Different-Phenotype (%) [8]: 80% | Total Cell Count [8]: 254 | Population Apoptotic (%) [9]: 30% | Population Fragmented Nuclei (%) [9]: 12% | Population Healthy Nuclei (%) [9]: 76% | Population Hoechst High Intensity Objects (%) [9]: 8% | Population Membrane Permeable-Phenotype (%) [9]: 0% | Population Mitochondria Different-Phenotype (%) [9]: 28% | Population Mitotic Cells (%) [9]: 69% | Population Normal (%) [9]: 91% | Population Pyknosed Nuclei (%) [9]: 11% | Population Tubulin-Different-Phenotype (%) [9]: 21% | Total Cell Count [9]: 718 | Population Apoptotic (%) [10]: 21% | Population Healthy Nuclei (%) [10]: 78% | Population Hoechst High Intensity Objects (%) [10]: 6% | Population Mitochondria Different-Phenotype (%) [10]: 34% | Population Mitotic Cells (%) [10]: 78% | Population Normal (%) [10]: 93% | Population Pyknosed Nuclei (%) [10]: 9% | Population Tubulin-Different-Phenotype (%) [10]: 20% | Total Cell Count [10]: 584 | Population Apoptotic (%) [11]: 50% | Population Fragmented Nuclei (%) [11]: 12% | Population Healthy Nuclei (%) [11]: 74% | Population Hoechst High Intensity Objects (%) [11]: 10% | Population Membrane Permeable-Phenotype (%) [11]: 1% | Population Mitochondria Different-Phenotype (%) [11]: 61% | Population Mitotic Cells (%) [11]: 50% | Population Normal (%) [11]: 89% | Population Pyknosed Nuclei (%) [11]: 12% | Population Tubulin-Different-Phenotype (%) [11]: 56% | Total Cell Count [11]: 671 | Population Apoptotic (%) [12]: 53% | Population Healthy Nuclei (%) [12]: 75% | Population Hoechst High Intensity Objects (%) [12]: 12% | Population Membrane Permeable-Phenotype (%) [12]: 0% | Population Mitochondria Different-Phenotype (%) [12]: 84% | Population Mitotic Cells (%) [12]: 46% | Population Normal (%) [12]: 87% | Population Pyknosed Nuclei (%) [12]: 11% | Population Tubulin-Different-Phenotype (%) [12]: 73% | Total Cell Count [12]: 300

CN1CCN(c2nc3cc(C(F)(F)F)ccc3n3cccc23)CC1.O=C(O)/C=C\C(=O)O.O=C(O)/C=C\C(=O)O
Population Apoptotic (%) [1]: 37% | Population Fragmented Nuclei (%) [1]: 5% | Population Healthy Nuclei (%) [1]: 80% | Population Hoechst High Intensity Objects (%) [1]: 10% | Population Membrane Permeable-Phenotype (%) [1]: 0% | Population Mitochondria Different-Phenotype (%) [1]: 48% | Population Mitotic Cells (%) [1]: 62% | Population Normal (%) [1]: 89% | Population Pyknosed Nuclei (%) [1]: 13% | Population Tubulin-Different-Phenotype (%) [1]: 33% | Total Cell Count [1]: 438 | Population Apoptotic (%) [2]: 53% | Population Fragmented Nuclei (%) [2]: 8% | Population Healthy Nuclei (%) [2]: 77% | Population Hoechst High Intensity Objects (%) [2]: 5% | Population Mitochondria Different-Phenotype (%) [2]: 76% | Population Mitotic Cells (%) [2]: 46% | Population Normal (%) [2]: 94% | Population Pyknosed Nuclei (%) [2]: 14% | Population Tubulin-Different-Phenotype (%) [2]: 35% | Total Cell Count [2]: 332 | Population Apoptotic (%) [3]: 68% | Population Fragmented Nuclei (%) [3]: 7% | Population Healthy Nuclei (%) [3]: 76% | Population Hoechst High Intensity Objects (%) [3]: 14% | Population Membrane Permeable-Phenotype (%) [3]: 0% | Population Mitochondria Different-Phenotype (%) [3]: 73% | Population Mitotic Cells (%) [3]: 31% | Population Normal (%) [3]: 85% | Population Pyknosed Nuclei (%) [3]: 15% | Population Tubulin-Different-Phenotype (%) [3]: 64% | Total Cell Count [3]: 396 | Population Apoptotic (%) [4]: 64% | Population Fragmented Nuclei (%) [4]: 5% | Population Hoechst High Intensity Objects (%) [4]: 9% | Population Mitochondria Different-Phenotype (%) [4]: 89% | Population Mitotic Cells (%) [4]: 35% | Population Normal (%) [4]: 90% | Population Pyknosed Nuclei (%) [4]: 18% | Population Tubulin-Different-Phenotype (%) [4]: 66% | Total Cell Count [4]: 286 | Population Apoptotic (%) [5]: 33% | Population Fragmented Nuclei (%) [5]: 9% | Population Healthy Nuclei (%) [5]: 81% | Population Hoechst High Intensity Objects (%) [5]: 6% | Population Membrane Permeable-Phenotype (%) [5]: 1% | Population Mitochondria Different-Phenotype (%) [5]: 30% | Population Mitotic Cells (%) [5]: 66% | Population Normal (%) [5]: 93% | Population Pyknosed Nuclei (%) [5]: 9% | Population Tubulin-Different-Phenotype (%) [5]: 24% | Total Cell Count [5]: 557 | Population Apoptotic (%) [6]: 54% | Population Fragmented Nuclei (%) [6]: 6% | Population Healthy Nuclei (%) [6]: 83% | Population Membrane Permeable-Phenotype (%) [6]: 0% | Population Mitochondria Different-Phenotype (%) [6]: 50% | Population Mitotic Cells (%) [6]: 45% | Population Pyknosed Nuclei (%) [6]: 10% | Population Tubulin-Different-Phenotype (%) [6]: 25% | Total Cell Count [6]: 390 | Population Apoptotic (%) [7]: 41% | Population Fragmented Nuclei (%) [7]: 8% | Population Healthy Nuclei (%) [7]: 77% | Population Hoechst High Intensity Objects (%) [7]: 9% | Population Membrane Permeable-Phenotype (%) [7]: 0% | Population Mitochondria Different-Phenotype (%) [7]: 65% | Population Mitotic Cells (%) [7]: 58% | Population Normal (%) [7]: 90% | Population Pyknosed Nuclei (%) [7]: 13% | Population Tubulin-Different-Phenotype (%) [7]: 62% | Total Cell Count [7]: 490 | Population Apoptotic (%) [8]: 63% | Population Fragmented Nuclei (%) [8]: 10% | Population Healthy Nuclei (%) [8]: 78% | Population Hoechst High Intensity Objects (%) [8]: 7% | Population Mitochondria Different-Phenotype (%) [8]: 79% | Population Mitotic Cells (%) [8]: 36% | Population Normal (%) [8]: 92% | Population Pyknosed Nuclei (%) [8]: 10% | Population Tubulin-Different-Phenotype (%) [8]: 58% | Total Cell Count [8]: 378 | Population Apoptotic (%) [9]: 20% | Population Fragmented Nuclei (%) [9]: 13% | Population Healthy Nuclei (%) [9]: 78% | Population Hoechst High Intensity Objects (%) [9]: 3% | Population Membrane Permeable-Phenotype (%) [9]: 2% | Population Mitochondria Different-Phenotype (%) [9]: 17% | Population Mitotic Cells (%) [9]: 79% | Population Normal (%) [9]: 96% | Population Pyknosed Nuclei (%) [9]: 7% | Population Tubulin-Different-Phenotype (%) [9]: 17% | Total Cell Count [9]: 915 | Population Apoptotic (%) [10]: 37% | Population Healthy Nuclei (%) [10]: 79% | Population Hoechst High Intensity Objects (%) [10]: 5% | Population Membrane Permeable-Phenotype (%) [10]: 0% | Population Mitochondria Different-Phenotype (%) [10]: 42% | Population Mitotic Cells (%) [10]: 62% | Population Normal (%) [10]: 94% | Population Tubulin-Different-Phenotype (%) [10]: 21% | Total Cell Count [10]: 535 | Population Apoptotic (%) [11]: 50% | Population Fragmented Nuclei (%) [11]: 15% | Population Healthy Nuclei (%) [11]: 75% | Population Hoechst High Intensity Objects (%) [11]: 10% | Population Membrane Permeable-Phenotype (%) [11]: 2% | Population Mitochondria Different-Phenotype (%) [11]: 41% | Population Mitotic Cells (%) [11]: 50% | Population Normal (%) [11]: 89% | Population Pyknosed Nuclei (%) [11]: 8% | Population Tubulin-Different-Phenotype (%) [11]: 44% | Total Cell Count [11]: 672 | Population Apoptotic (%) [12]: 52% | Population Fragmented Nuclei (%) [12]: 11% | Population Healthy Nuclei (%) [12]: 77% | Population Hoechst High Intensity Objects (%) [12]: 12% | Population Membrane Permeable-Phenotype (%) [12]: 0% | Population Mitochondria Different-Phenotype (%) [12]: 65% | Population Mitotic Cells (%) [12]: 47% | Population Normal (%) [12]: 87% | Population Pyknosed Nuclei (%) [12]: 10% | Population Tubulin-Different-Phenotype (%) [12]: 56% | Total Cell Count [12]: 472
